Our source for the IC50, Activity and Ki values is ChEMBL document CHEMBL5608193, “Discovery of bivalent small molecule degraders of cyclin-dependent kinase 7 (CDK7)” (Eur J Med Chem, 2024).

Activity calls are given as the source filed them. The rule behind the calls is not given here.

Test [1] addresses T1, CDK7/Cyclin H/MNAT1 (Homo sapiens, UniProt P50613). As to the kind of experiment: Inhibition of CDK7/CycH/MNAT1 (unknown origin) assessed as change in TR-FRET ratio using Cdk7/9tide as substrate and ATP by in vitro Adapta Eu kinase assay. Type of test: protein-complex assay. The essentials: (§1)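 Adapta Eu kinase assay run at ThermoFisher on CDK7/Cyclin H/MNAT1 with ATP at Km.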

For test [2], the target named is T2, Protein cereblon/Cyclin-dependent kinase 7 (Homo sapiens) (UniProt P50613+Q96SW2). As to the kind of experiment: PROTAC activity at CDK7/CRBN in human Jurkat cells assessed as degradation of CDK7 at 0.1 uM measured after 16 hrs incubation by immunoblot analysis. Type of test: cell-based. The essentials:
(§2)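 Jurkat cells exposed to CRBN-recruiting bivalent compounds at 0.1 or 1 μM for 16 h. Lysed in RIPA with protease/phosphatase inhibitors, BCA-normalized, run on 4–20% SDS-PAGE and blotted to nitrocellulose. Probed with anti-CDK7 (1:1000) and β-actin (1:5000) overnight at 4 °C, IRDye secondaries, near-infrared imaging.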
Background: A western blot detects proteins with antibodies after separation by electrophoresis.

For test [3], the target named is T2, Protein cereblon/Cyclin-dependent kinase 7 (Homo sapiens). As to the kind of experiment: PROTAC activity at CDK7/CRBN in human Jurkat cells assessed as degradation of CDK7 at 1 uM measured after 16 hrs incubation by immunoblot analysis. Type of test: cell-based. In outline:
as §2

In test [4] the target is T3, von Hippel-Lindau disease tumor suppressor/Cyclin-dependent kinase 7 (Homo sapiens) (UniProt P50613+P40337). Kind of test: PROTAC activity at CDK7/VHL in human Jurkat cells assessed as degradation of CDK7 at 0.1 uM measured after 16 hrs incubation by immunoblot analysis relative to control. Type of test: cell-based. In outline:
(§3)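 Jurkat cells given VHL-recruiting compounds at 0.1 or 1 μM for 16 h. RIPA lysis, BCA normalization, 4–20% SDS-PAGE, nitrocellulose transfer. CDK7 (1:1000) and β-actin probed overnight at 4 °C, IRDye secondaries, Odyssey detection. Quantified against control, mean ± SEM from three independent biological replicates.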

Test [5] addresses T3, von Hippel-Lindau disease tumor suppressor/Cyclin-dependent kinase 7 (Homo sapiens). Kind of test: PROTAC activity at CDK7/VHL in human Jurkat cells assessed as degradation of CDK7 at 1 uM measured after 16 hrs incubation by immunoblot analysis relative to control. Type of test: cell-based. In outline:
as §3

For another test, the system named is Jurkat. Kind of test: Antiproliferative activity against human Jurkat cells assessed as cell viability measured after 72 hrs by CellTiter-Glo assay. Type of test: functional, cell-based. In outline:
(§4)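 Cells grown in RPMI 1640 with 10% heat-inactivated FBS and penicillin/streptomycin at 37 °C, 5% CO2, mycoplasma-negative. Seeded at 10^4/ml. Compounds dispensed digitally from 10 mM or 1 mM DMSO stocks, DMSO equalized, triplicate wells. After 72 h, CellTiter-Glo added for 10–15 min at room temperature and luminescence read.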
A general note: ATP-based viability assays read luminescence as a measure of living cells.

Another test relates to A549. Kind of test: Antiproliferative activity against human A549 cells assessed as cell viability measured after 72 hrs by CellTiter-Glo assay. Type of test: functional, cell-based. As to conditions: A549, 72 h. In outline:
as §4

The target in test [6] is T1, CDK7/Cyclin H/MNAT1. Kind of test: Inhibition of CDK7/CycH/MAT1 (unknown origin). On the set-up: species or system Sf9. In outline:
as §1

In another test the test system is SU-DHL-5. Kind of test: Antiproliferative activity against human SU-DHL-5 cells assessed as cell viability measured after 72 hrs by CellTiter-Glo assay. Type of test: functional, cell-based. As to conditions: SU-DHL-5, 72 h. In outline:
as §4

Another test deals with MOLT-4. As to the kind of experiment: Antiproliferative activity against human MOLT-4 cells assessed as cell viability measured after 72 hrs by CellTiter-Glo assay. Type of test: functional, cell-based. As to conditions: MOLT-4, 72 h. The essentials: as §4
Another test relates to OVCAR-3. Kind of test: Antiproliferative activity against human OVCAR-3 cells assessed as cell viability measured after 72 hrs by CellTiter-Glo assay. Type of test: functional, cell-based. As to conditions: OVCAR-3, 72 h. The essentials: as §4
Test [7] addresses T1, CDK7/Cyclin H/MNAT1. Kind of test: Inhibition of recombinant GST-tagged CDK7/CycH/MAT1 (unknown origin) extracted from baculo-virus infected Sf9 insect cells assessed as inhibition constant using ATP containing 32P measured after 15 mins by Beckman liquid scintillation counter analysis. Type of test: cell-free.

T2 sequence (P50613 whole entry, looked up): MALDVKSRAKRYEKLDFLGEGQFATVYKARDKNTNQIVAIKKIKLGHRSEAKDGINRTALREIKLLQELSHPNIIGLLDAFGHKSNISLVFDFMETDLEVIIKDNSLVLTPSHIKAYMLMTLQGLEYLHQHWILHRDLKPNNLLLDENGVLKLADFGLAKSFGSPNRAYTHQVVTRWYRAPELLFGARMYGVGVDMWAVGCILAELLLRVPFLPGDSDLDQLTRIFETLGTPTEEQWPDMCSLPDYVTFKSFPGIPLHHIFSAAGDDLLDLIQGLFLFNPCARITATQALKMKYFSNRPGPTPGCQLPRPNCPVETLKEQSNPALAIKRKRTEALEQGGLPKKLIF
T2 sequence (Q96SW2 whole entry, looked up): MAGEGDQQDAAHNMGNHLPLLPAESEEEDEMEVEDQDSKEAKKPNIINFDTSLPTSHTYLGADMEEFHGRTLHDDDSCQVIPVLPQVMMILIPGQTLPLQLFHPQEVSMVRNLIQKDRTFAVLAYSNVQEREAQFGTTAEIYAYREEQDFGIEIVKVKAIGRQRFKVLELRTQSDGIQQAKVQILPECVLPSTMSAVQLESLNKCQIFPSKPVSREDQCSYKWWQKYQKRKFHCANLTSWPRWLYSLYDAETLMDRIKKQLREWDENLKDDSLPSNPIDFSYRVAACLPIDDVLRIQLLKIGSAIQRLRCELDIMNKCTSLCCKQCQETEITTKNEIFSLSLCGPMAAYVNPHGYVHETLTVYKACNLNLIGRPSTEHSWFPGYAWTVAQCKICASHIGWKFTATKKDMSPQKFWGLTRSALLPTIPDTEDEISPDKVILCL
T3 sequence (P40337 whole entry, looked up): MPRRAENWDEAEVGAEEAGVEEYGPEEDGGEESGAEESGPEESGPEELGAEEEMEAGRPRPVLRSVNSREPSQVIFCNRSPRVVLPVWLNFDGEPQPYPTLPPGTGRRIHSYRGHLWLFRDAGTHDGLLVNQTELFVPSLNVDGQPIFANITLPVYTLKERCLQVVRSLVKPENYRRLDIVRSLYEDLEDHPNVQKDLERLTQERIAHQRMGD
T3 sequence (P50613 whole entry, looked up): as the sequence (P50613 whole entry, looked up) above
T1 sequence (P51946 whole entry): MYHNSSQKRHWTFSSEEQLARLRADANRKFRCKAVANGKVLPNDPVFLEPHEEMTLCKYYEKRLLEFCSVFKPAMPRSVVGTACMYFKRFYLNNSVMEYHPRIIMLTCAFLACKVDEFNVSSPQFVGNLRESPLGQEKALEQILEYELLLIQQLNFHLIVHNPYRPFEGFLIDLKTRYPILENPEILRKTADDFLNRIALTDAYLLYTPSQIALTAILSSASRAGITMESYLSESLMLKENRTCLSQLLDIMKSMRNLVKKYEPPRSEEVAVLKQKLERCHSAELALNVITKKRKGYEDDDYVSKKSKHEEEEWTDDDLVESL
T1 sequence (P50613 whole entry): as the sequence (P50613 whole entry, looked up) above
T1 sequence (P51948 whole entry, further chain): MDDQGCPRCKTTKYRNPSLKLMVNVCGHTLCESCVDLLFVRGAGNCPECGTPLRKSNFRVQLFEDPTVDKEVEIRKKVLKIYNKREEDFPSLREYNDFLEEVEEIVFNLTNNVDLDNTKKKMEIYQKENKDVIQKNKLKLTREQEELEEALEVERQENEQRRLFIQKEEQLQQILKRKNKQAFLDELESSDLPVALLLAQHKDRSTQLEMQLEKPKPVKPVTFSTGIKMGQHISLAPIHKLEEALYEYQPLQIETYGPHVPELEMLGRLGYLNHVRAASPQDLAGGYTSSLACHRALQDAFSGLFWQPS

Usually IC50 stands for the concentration that gives 50% inhibition. As to `CN(C)C[C@@H](NC(=O)N1Cc2c(NC(=O)c3ccc(C(=O)NCCCCC#Cc4cccc5c4C(=O)N(C4CCC(=O)NC4=O)C5=O)cc3)n[nH]c2C1(C)C)c1ccccc1` (some centres not stated), the IC50 on CDK7/Cyclin H/MNAT1 [1] amounted to 13.3 nM. Besides, the outcome in [2] and in [3] was inactive.
For `Cc1ncsc1-c1ccc([C@H](C)NC(=O)[C@@H]2C[C@@H](O)CN2C(=O)[C@@H](NC(=O)CCCNC(=O)c2ccc(C(=O)Nc3n[nH]c4c3CN(C(=O)N[C@H](CN(C)C)c3ccccc3)C4(C)C)cc2)C(C)(C)C)cc1`, on CDK7/Cyclin H/MNAT1 [1], the IC50 was 5.6 nM. Further, the outcome in test [4] and in test [5] was Active.
For `Cc1ncsc1-c1ccc([C@H](C)NC(=O)[C@@H]2C[C@@H](O)CN2C(=O)[C@@H](NC(=O)CCCCCNC(=O)c2ccc(C(=O)Nc3n[nH]c4c3CN(C(=O)N[C@H](CN(C)C)c3ccccc3)C4(C)C)cc2)C(C)(C)C)cc1`, the IC50 on CDK7/Cyclin H/MNAT1 [1] stood at 8.1 nM. The outcome in [4] and in test [5] was Active.
Regarding `CN(C)C[C@@H](NC(=O)N1Cc2c(NC(=O)c3ccc(C(=O)NCCCCCOc4cccc5c4C(=O)N(C4CCC(=O)NC4=O)C5=O)cc3)n[nH]c2C1(C)C)c1ccccc1` (some centres not stated), the 50% inhibitory concentration (IC50) at CDK7/Cyclin H/MNAT1 [1] was determined as 9.2 nM. For the same molecule, the outcome in test [2] and in test [3] was inactive.
Turning to `Cc1ncsc1-c1ccc(CNC(=O)C2[C@@H](O)CCN2C(=O)C(NC(=O)C2(F)CC2)C(C)(C)C)c(OCCOCCOCCNC(=O)c2ccc(C(=O)Nc3n[nH]c4c3CN(C(=O)N[C@H](CN(C)C)c3ccccc3)C4(C)C)cc2)c1` (some centres not stated), the IC50 at CDK7/Cyclin H/MNAT1 [1] turned out to be 13.4 nM. Besides, the result in test [4] and in [5] was Active.
On to `Cc1ncsc1-c1ccc([C@H](C)NC(=O)[C@@H]2C[C@@H](O)CN2C(=O)[C@@H](NC(=O)CCCCOc2ccc(C(=O)Nc3n[nH]c4c3CN(C(=O)N[C@H](CN(C)C)c3ccccc3)C4(C)C)cc2)C(C)(C)C)cc1`, for which, at CDK7/Cyclin H/MNAT1 [1], the IC50 is 12.6 nM. Besides, the result in test [4] and in [5] was Active.
Consider `Cc1ncsc1-c1ccc([C@H](C)NC(=O)[C@@H]2C[C@@H](O)CN2C(=O)[C@@H](NC(=O)CCOCCOCCNC(=O)c2ccc(C(=O)Nc3n[nH]c4c3CN(C(=O)N[C@H](CN(C)C)c3ccccc3)C4)cc2)C(C)(C)C)cc1`, for which the IC50 on CDK7/Cyclin H/MNAT1 [1] worked out at 7.6 nM. Besides, the result in test [4] and in [5] was Active.
`CN(C)C[C@@H](NC(=O)N1Cc2c(NC(=O)c3ccc(C(=O)NCCOCCOCCOCCNc4cccc5c4C(=O)N(C4CCC(=O)NC4=O)C5=O)cc3)n[nH]c2C1(C)C)c1ccccc1` (some centres not stated): at CDK7/Cyclin H/MNAT1 [1], the IC50 worked out at 17.7 nM. In addition, the result in test [2] and in [3] was inactive.
With `CN(C)C[C@@H](NC(=O)N1Cc2c(NC(=O)c3ccc(C(=O)NCCCCCCCCOc4cccc5c4C(=O)N(C4CCC(=O)NC4=O)C5=O)cc3)n[nH]c2C1(C)C)c1ccccc1` (some centres not stated), at CDK7/Cyclin H/MNAT1 [1], the IC50 worked out at 34.4 nM. For the same molecule, the result in test [2] and in test [3] was inactive.
Regarding `CCC(=O)Nc1ccc(C(=O)Nc2n[nH]c3c2CN(C(=O)N[C@@H](CN(C)C)c2ccccc2)C3(C)C)cc1`, the IC50 in the test with Jurkat turned out to be 1190 nM; with A549 it was 1630 nM; against CDK7/Cyclin H/MNAT1 [6] it was 6.8 nM; in the test on SU-DHL-5 it was 176 nM; in the test with MOLT-4, 598 nM; with OVCAR-3, 896 nM.
Turning to `CN(C)C[C@@H](NC(=O)N1Cc2c(NC(=O)c3ccc(C(=O)NCCCCCCNc4cccc5c4C(=O)N(C4CCC(=O)NC4=O)C5=O)cc3)n[nH]c2C1(C)C)c1ccccc1` (some centres not stated), at CDK7/Cyclin H/MNAT1 [1], the IC50 was determined as 9.4 nM. Besides, the result in test [2] and in test [3] was inactive.
On to `CN(C)C[C@@H](NC(=O)N1Cc2c(NC(=O)c3ccc(C(=O)NCCOCCOCCNc4cccc5c4C(=O)N(C4CCC(=O)NC4=O)C5=O)cc3)n[nH]c2C1(C)C)c1ccccc1` (some centres not stated), for which the IC50 at CDK7/Cyclin H/MNAT1 [1] turned out to be 6.4 nM. Besides, the result in test [2] and in test [3] was inactive.
On to `CC(=O)N[C@H](C(=O)N1C[C@H](O)C[C@H]1C(=O)N[C@@H](C)c1ccc(-c2scnc2C(=O)NCCCCCNC(=O)c2ccc(C(=O)Nc3n[nH]c4c3CN(C(=O)N[C@H](CN(C)C)c3ccccc3)C4(C)C)cc2)cc1)C(C)(C)C`, for which, at CDK7/Cyclin H/MNAT1 [1], the IC50 was 8.6 nM. The result in test [4] and in test [5] was Active.
Consider `CN(C)C[C@@H](NC(=O)N1Cc2c(NC(=O)c3ccc(C(=O)NCCNc4cccc5c4C(=O)N(C4CCC(=O)NC4=O)C5=O)cc3)n[nH]c2C1(C)C)c1ccccc1` (some centres not stated), for which the IC50 on CDK7/Cyclin H/MNAT1 [1] turned out to be 6.7 nM. In addition, the result in test [2] and in test [3] was inactive.
Turning to `Cc1ncsc1-c1ccc([C@H](C)NC(=O)[C@@H]2C[C@@H](O)CN2C(=O)[C@@H](NC(=O)CCOCCNC(=O)c2ccc(C(=O)Nc3n[nH]c4c3CN(C(=O)N[C@H](CN(C)C)c3ccccc3)C4(C)C)cc2)C(C)(C)C)cc1`, the IC50 at CDK7/Cyclin H/MNAT1 [1] worked out at 11.1 nM. For the same molecule, the result in test [4] and in [5] was Active.
In the case of `Cc1ncsc1-c1ccc([C@H](C)NC(=O)[C@@H]2C[C@@H](O)CN2C(=O)[C@@H](NC(=O)CCNC(=O)c2ccc(C(=O)Nc3n[nH]c4c3CN(C(=O)N[C@H](CN(C)C)c3ccccc3)C4(C)C)cc2)C(C)(C)C)cc1`, at CDK7/Cyclin H/MNAT1 [1], the IC50 was 8.7 nM. For the same molecule, the outcome in test [4] and in test [5] was Active.
For the molecule `Cc1ncsc1-c1ccc([C@H](C)NC(=O)[C@@H]2C[C@@H](O)CN2C(=O)[C@@H](NC(=O)CCCCCc2ccc(C(=O)Nc3n[nH]c4c3CN(C(=O)N[C@H](CN(C)C)c3ccccc3)C4(C)C)cc2)C(C)(C)C)cc1`, the outcome in test [4] and in [5] was Active.
Usually Ki stands for a dissociation constant, usually derived from enzyme kinetics or from competition with a known ligand. As for `C=CC(=O)Nc1ccc(C(=O)Nc2n[nH]c3c2CN(C(=O)N[C@@H](CN(C)C)c2ccccc2)C3(C)C)cc1`, the Ki at CDK7/Cyclin H/MNAT1 [7] was found to be 2.2 nM.
`CN(C)C[C@@H](NC(=O)N1Cc2c(NC(=O)c3ccc(C(=O)NCCOCCNc4cccc5c4C(=O)N(C4CCC(=O)NC4=O)C5=O)cc3)n[nH]c2C1(C)C)c1ccccc1` (some centres not stated): the IC50 at CDK7/Cyclin H/MNAT1 [1] is 11.3 nM. The result in test [2] and in test [3] was inactive.
